Results reported in ChEMBL document CHEMBL1145471, “Small molecule regulators of autophagy identified by an image-based high-throughput screen” (Proc Natl Acad Sci U S A, 2007).

How the values were obtained:
Type in all cases: functional
[1] = test system: H4; assay: Increase in light chain 3-GFP+ autophagosome vesicle number per cell in human H4 cells at 8.9 uM after 24 hrs by high throughput fluorescence microscopy relative to control
How it was run: (§1)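 H4 cells stably expressing LC3-GFP, grown in DMEM with 10% FBS, penicillin/streptomycin and 2 mM L-glutamine at 37°C, 5% CO2. Cells were seeded in 96-well plates and exposed to library compounds at 3–12 μM for 24 h, then fixed in 4% paraformaldehyde and stained with 3 μg/ml DAPI. LC3-GFP spot number, size and intensity were measured by high-throughput fluorescence microscopy and expressed relative to DMSO. Triplicates, mean ± SD.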

[2] = test system: H4; assay: Increase in light chain 3-GFP+ autophagosome vesicle area per cell in human H4 cells at 8.9 uM after 24 hrs by high throughput fluorescence microscopy relative to control
How it was run: (§2)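 H4 cells stably expressing LC3-GFP, seeded in 96-well plates and exposed to compound for 24 h; screening concentrations were 3–12 μM, with rapamycin 0.22 μM and bafilomycin A1 0.40 μM. Cells fixed in 4% paraformaldehyde and stained with 3 μg/ml DAPI. Number, size and intensity of LC3-GFP spots measured by high-throughput fluorescence microscopy and expressed as percent of DMSO-treated wells. Rapamycin was the positive control. Triplicate wells, mean ± SD; experiments repeated three times.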

[3] = test system: H4; assay: Increase in light chain 3-GFP+ autophagosome vesicle intensity per cell in human H4 cells at 8.9 uM after 24 hrs by high throughput fluorescence microscopy relative to control
How it was run: (§3)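 H4 cells stably expressing LC3-GFP were grown in DMEM with 10% FBS and 2 mM L-glutamine at 37°C, 5% CO2. They were exposed to each compound for 24 h, with DMSO as negative and rapamycin as positive control. Cells were then fixed in 4% paraformaldehyde and stained with 3 μg/ml DAPI. High-throughput fluorescence imaging scored LC3-GFP spot number, size and intensity, expressed relative to DMSO. Mean ± SD of triplicates; experiments repeated three times.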

[4] = test system: H4; assay: Induction of light chain 3-GFP level in human H4 cells at 8.9 uM after 24 hrs by high throughput fluorescence microscopy relative to control; how it was run: as §1
[5] = test system: H4; assay: Increase in light chain 3-GFP+ autophagosome vesicle area per cell in human H4 cells at 11.3 uM after 24 hrs by high throughput fluorescence microscopy relative to control
How it was run: (§4)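 H4 cells stably expressing LC3-GFP, seeded in 96-well plates and exposed to compound for 24 h; fixed in 4% paraformaldehyde, nuclei stained with 3 μg/ml DAPI. Automated fluorescence microscopy scored number, size and intensity of LC3-GFP spots; values expressed relative to DMSO-treated wells, rapamycin positive control. Triplicate wells, mean ± SD; experiments repeated three times.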

[6] = test system: H4; assay: Increase in light chain 3-GFP+ autophagosome vesicle number per cell in human H4 cells at 7.4 uM after 24 hrs by high throughput fluorescence microscopy relative to control
How it was run: (§5)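 H4 cells stably expressing LC3-GFP, kept in DMEM/10% FBS at 37°C, 5% CO2, were seeded in 96-well plates and exposed to compound for 24 h. Cells were then fixed in 4% paraformaldehyde and stained with 3 μg/ml DAPI. Automated fluorescence microscopy scored the number, size and intensity of LC3-GFP spots. Values are percent of DMSO wells, in triplicate, mean ± SD. Rapamycin served as positive control.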

[7] = test system: H4; assay: Increase in light chain 3-GFP+ autophagosome vesicle intensity per cell in human H4 cells at 11.3 uM after 24 hrs by high throughput fluorescence microscopy relative to control; how it was run: as §4
[8] = test system: H4; assay: Induction of light chain 3-GFP level in human H4 cells at 7.4 uM after 24 hrs by high throughput fluorescence microscopy relative to control; how it was run: as §5
[9] = test system: H4; assay: Increase in light chain 3-GFP+ autophagosome vesicle number per cell in human H4 cells at 0.4 uM after 24 hrs by high throughput fluorescence microscopy relative to control; how it was run: as §4
[10] = test system: H4; assay: Increase in light chain 3-GFP+ autophagosome vesicle area per cell in human H4 cells at 0.4 uM after 24 hrs by high throughput fluorescence microscopy relative to control; how it was run: as §4
[11] = test system: H4; assay: Increase in light chain 3-GFP+ autophagosome vesicle intensity per cell in human H4 cells at 0.4 uM after 24 hrs by high throughput fluorescence microscopy relative to control; how it was run: as §4
[12] = test system: H4; assay: Induction of light chain 3-GFP level in human H4 cells at 0.4 uM after 24 hrs by high throughput fluorescence microscopy relative to control; how it was run: as §5
[13] = test system: H4; assay: Increase in light chain 3-GFP+ autophagosome vesicle number per cell in human H4 cells at 8.8 uM after 24 hrs by high throughput fluorescence microscopy relative to control; how it was run: as §1
[14] = test system: H4; assay: Increase in light chain 3-GFP+ autophagosome vesicle area per cell in human H4 cells at 8.8 uM after 24 hrs by high throughput fluorescence microscopy relative to control; how it was run: as §2
[15] = test system: H4; assay: Increase in light chain 3-GFP+ autophagosome vesicle intensity per cell in human H4 cells at 8.8 uM after 24 hrs by high throughput fluorescence microscopy relative to control; how it was run: as §3
[16] = test system: H4; assay: Effect on FYVE-RFP+ vesicle intensity per cell in human H4 cells after 2 hrs relative to control; parameters: concentration or dose not given beside the values
How it was run: (§6)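 H4 cells stably expressing FYVE-RFP (H4-FYVE), grown in DMEM with 10% FBS, penicillin/streptomycin and 2 mM L-glutamine at 37°C, 5% CO2, seeded in 96-well plates and exposed to compound. Fixed in 4% paraformaldehyde, nuclei stained with 3 μg/ml DAPI, FYVE-RFP+ vesicles quantified by high-throughput fluorescence microscopy against DMSO control. Triplicate wells, mean ± SD.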

[17] = test system: H4; assay: Effect on FYVE-RFP+ vesicle intensity per cell in human H4 cells after 4 hrs relative to control; parameters: concentration or dose not given beside the values; how it was run: as §6
[18] = test system: H4; assay: Effect on FYVE-RFP+ vesicle intensity per cell in human H4 cells after 8 hrs relative to control; parameters: concentration or dose not given beside the values; how it was run: as §6
[19] = test system: H4; assay: Increase in long-lived protein degradation in human H4 cells after 1 hr relative to control; parameters: concentration or dose not given beside the values
[20] = test system: H4; assay: Increase in long-lived protein degradation in human H4 cells after 2 hrs relative to control; parameters: concentration or dose not given beside the values
[21] = test system: H4; assay: Increase in long-lived protein degradation in human H4 cells after 4 hrs relative to control; parameters: concentration or dose not given beside the values
[22] = test system: H4; assay: Increase in long-lived protein degradation in human H4 cells after 24 hrs relative to control; parameters: concentration or dose not given beside the values
[23] = test system: H4; assay: Induction of light chain 3-GFP level in human H4 cells at 8.8 uM after 24 hrs by high throughput fluorescence microscopy relative to control; how it was run: as §1
[24] = test system: H4; assay: Increase in light chain 3-GFP+ autophagosome vesicle number per cell in human H4 cells at 12.7 uM after 24 hrs by high throughput fluorescence microscopy relative to control; how it was run: as §3
[25] = test system: H4; assay: Increase in light chain 3-GFP+ autophagosome vesicle area per cell in human H4 cells at 12.7 uM after 24 hrs by high throughput fluorescence microscopy relative to control
[26] = test system: H4; assay: Increase in light chain 3-GFP+ autophagosome vesicle intensity per cell in human H4 cells at 12.7 uM after 24 hrs by high throughput fluorescence microscopy relative to control
[27] = test system: H4; assay: Induction of light chain 3-GFP level in human H4 cells at 12.7 uM after 24 hrs by high throughput fluorescence microscopy relative to control; how it was run: as §1

With C[C@H]([C@H](C)N1CC(=O)NC(=O)C1)N1CC(=O)NC(=O)C1 the Activity [1] was 339.59%, the Activity [2] was 402.47% and the Activity [3] was 483.18%. For the same compound, the Activity [4] was 45.03%.
Compound C[C@@]1(CO)[C@H](O)CC[C@@]2(C)[C@H]1CC[C@H]1C[C@@H]3C[C@@]12CC[C@]3(O)CO [APHIDICOLIN] has an Activity [5] of 275.5%, an Activity [6] of 216.53% and an Activity [7] of 350.13%. The Activity [8] was 73.06%.
For CO/C1=C\C(C)=C\[C@@H](C)[C@@H](O)[C@@H](C)C/C(C)=C/C=C/[C@H](OC)[C@@H]([C@@H](C)[C@@H](O)[C@H](C)[C@@]2(O)C[C@@H](O)[C@H](C)[C@@H](C(C)C)O2)OC1=O [BAFILOMYCIN A1], the Activity [9] was 691.15%, the Activity [10] was 1608.62% and the Activity [11] was 4027.54%. It also gave an Activity [12] of 71.96%.
O=C(/C=C/c1ccc(O)c(O)c1)OCCc1ccccc1 [CAFFEIC ACID PHENETHYL ESTER] was tested, and the Activity [13] was 147.15%, the Activity [14] was 160.43% and the Activity [15] was 150.18%. The Activity [16] was 86.89%, the Activity [17] was 71.17% and the Activity [18] was 69.14%. For the same compound, the Activity [19] was 122.08%, the Activity [20] was 128.4% and the Activity [21] was 120.18%. For the same compound, the Activity [22] was 106.53% and the Activity [23] was 146.2%.
Compound C[C@@]12C(=O)OC(=O)[C@]1(C)[C@H]1CC[C@@H]2O1 [CANTHARIDIN] has an Activity [24] of 259.49%, an Activity [25] of 332.84% and an Activity [26] of 463.81%. For the same compound, the Activity [27] was 24.47%.
